Experiment [1] has as its target T1, Toll-like receptor 9 (Mus musculus) (UniProt Q9EQU3).
T1 sequence (whole entry): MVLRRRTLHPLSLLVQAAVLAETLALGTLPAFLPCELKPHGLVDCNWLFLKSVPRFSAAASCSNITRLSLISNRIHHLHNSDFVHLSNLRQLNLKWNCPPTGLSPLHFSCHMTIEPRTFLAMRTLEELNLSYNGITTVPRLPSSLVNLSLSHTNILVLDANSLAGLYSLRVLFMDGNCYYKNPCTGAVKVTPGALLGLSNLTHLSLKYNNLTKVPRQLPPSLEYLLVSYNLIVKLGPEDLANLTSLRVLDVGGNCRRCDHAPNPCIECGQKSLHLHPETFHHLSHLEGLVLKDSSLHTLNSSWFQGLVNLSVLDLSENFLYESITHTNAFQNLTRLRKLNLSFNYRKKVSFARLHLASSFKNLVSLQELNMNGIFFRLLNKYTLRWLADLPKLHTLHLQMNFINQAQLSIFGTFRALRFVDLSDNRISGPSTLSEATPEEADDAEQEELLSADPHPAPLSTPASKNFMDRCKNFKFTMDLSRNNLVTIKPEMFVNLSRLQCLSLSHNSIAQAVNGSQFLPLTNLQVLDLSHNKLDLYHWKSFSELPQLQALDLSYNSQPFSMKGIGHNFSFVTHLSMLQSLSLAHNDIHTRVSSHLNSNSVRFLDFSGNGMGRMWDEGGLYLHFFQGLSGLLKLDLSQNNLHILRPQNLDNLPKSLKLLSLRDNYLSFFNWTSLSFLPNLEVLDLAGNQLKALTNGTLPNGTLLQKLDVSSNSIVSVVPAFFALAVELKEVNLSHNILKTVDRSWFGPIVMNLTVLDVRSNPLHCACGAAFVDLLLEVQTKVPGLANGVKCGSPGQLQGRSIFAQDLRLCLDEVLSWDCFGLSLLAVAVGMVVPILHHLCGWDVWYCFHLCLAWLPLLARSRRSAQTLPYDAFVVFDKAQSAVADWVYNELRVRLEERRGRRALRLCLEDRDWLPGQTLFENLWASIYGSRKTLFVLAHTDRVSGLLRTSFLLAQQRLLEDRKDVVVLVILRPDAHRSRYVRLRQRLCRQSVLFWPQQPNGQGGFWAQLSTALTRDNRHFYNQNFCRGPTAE
In words: Inhibition of TLR9 in BALB/c mouse BMDM assessed as downregulation of CpG-stimulated IL-6 level at 5 ug/ml preincubated for 18 hrs followed by CpG challenge measured after 24 hrs by ELISA relative to control. The method in brief: (§1)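 BALB/c male bone marrow macrophages were differentiated 7 days with L929 supernatant (≥99% CD11b+/F4/80+). Cells were plated at 2 × 10^5/well in triplicate, rested overnight, and given compounds at 5 μg/mL for 18 h. They were then stimulated with 100 ng/mL S. minnesota LPS, 10 ng/mL Pam3CSK4 (BLP) or 0.01 μM CpG for 24 h. Supernatant IL-12p40 and IL-6 were measured by ELISA (sensitivity 16 pg/mL).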

Experiment [2] addresses T1, Toll-like receptor 9 (Mus musculus). Kind of experiment: Inhibition of TLR9 in BALB/c mouse BMDM assessed as downregulation of CpG-stimulated IL-12p40 level at 5 ug/ml preincubated for 18 hrs followed by CpG challenge measured after 24 hrs by ELISA relative to control. The method in brief: as §1
(In general: ELISA stands for enzyme-linked immunosorbent assay.)

For experiment [3], the target named is T2, TLR2/TLR6 (Mus musculus) (UniProt Q9QUN7+Q9EPW9). Kind of experiment: Inhibition of TLR2/6 in BALB/c mouse BMDM assessed as downregulation of BLP-stimulated IL-6 level at 5 ug/ml preincubated for 18 hrs followed by BLP challenge measured after 24 hrs by ELISA relative to control. The experiment is classed as protein-complex assay. In a few lines:
as §1

In experiment [4] the target is T2, TLR2/TLR6 (Mus musculus). Kind of experiment: Inhibition of TLR2/6 in BALB/c mouse BMDM assessed as downregulation of BLP-stimulated IL-12p40 level at 5 ug/ml preincubated for 18 hrs followed by BLP challenge measured after 24 hrs by ELISA relative to control. The experiment is classed as protein-complex assay. The method in brief: as §1
In experiment [5] the target is T3, Toll-like receptor 4 (Mus musculus) (UniProt Q9QUK6).
T3 sequence (whole entry): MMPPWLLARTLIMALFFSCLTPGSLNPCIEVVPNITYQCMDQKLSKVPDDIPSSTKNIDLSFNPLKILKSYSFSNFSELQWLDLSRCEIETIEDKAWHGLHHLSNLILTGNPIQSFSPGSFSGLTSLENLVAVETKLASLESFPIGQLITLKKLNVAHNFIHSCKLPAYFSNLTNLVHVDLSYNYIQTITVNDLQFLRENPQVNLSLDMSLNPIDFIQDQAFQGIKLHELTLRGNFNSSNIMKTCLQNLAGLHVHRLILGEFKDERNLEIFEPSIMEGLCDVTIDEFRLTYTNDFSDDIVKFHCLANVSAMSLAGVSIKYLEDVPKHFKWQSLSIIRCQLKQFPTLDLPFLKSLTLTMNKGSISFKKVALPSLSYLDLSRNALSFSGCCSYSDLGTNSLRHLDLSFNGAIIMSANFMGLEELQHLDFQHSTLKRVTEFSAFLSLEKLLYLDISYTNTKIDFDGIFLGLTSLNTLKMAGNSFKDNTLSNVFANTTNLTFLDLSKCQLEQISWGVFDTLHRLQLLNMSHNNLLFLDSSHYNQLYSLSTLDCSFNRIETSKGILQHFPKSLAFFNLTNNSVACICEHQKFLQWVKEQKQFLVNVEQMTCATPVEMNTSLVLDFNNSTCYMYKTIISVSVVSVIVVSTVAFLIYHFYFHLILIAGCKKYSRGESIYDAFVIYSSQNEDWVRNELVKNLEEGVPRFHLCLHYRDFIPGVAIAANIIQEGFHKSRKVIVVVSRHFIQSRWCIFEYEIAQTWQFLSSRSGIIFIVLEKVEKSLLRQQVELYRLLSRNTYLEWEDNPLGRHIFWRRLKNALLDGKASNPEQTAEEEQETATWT
Kind of experiment: Inhibition of TLR4 in BALB/c mouse BMDM assessed as downregulation of LPS-stimulated IL-6 level at 5 ug/ml preincubated for 18 hrs followed by LPS challenge measured after 24 hrs by ELISA relative to control. In a few lines:
as §1

In experiment [6] the target is T3, Toll-like receptor 4 (Mus musculus). Kind of experiment: Inhibition of TLR4 in BALB/c mouse BMDM assessed as downregulation of LPS-stimulated IL-12p40 level at 5 ug/ml preincubated for 18 hrs followed by LPS challenge measured after 24 hrs by ELISA relative to control. The method in brief: as §1

Drawing on ChEMBL document CHEMBL3108700, “Designing anti-inflammatory drugs from parasitic worms: a synthetic small molecule analogue of the Acanthocheilonema viteae product ES-62 prevents development of collagen-induced arthritis” (J Med Chem, 2013), this text covers inhibition for 18 molecules.

Activity calls are given as the source filed them. No rule for the calls is given here.

Turning to `CN(C)CCS(=O)(=O)Nc1ccccc1`, the inhibition entry (in experiment [1]; in experiment [2]; on TLR2/TLR6 (Mus musculus) [3]; at TLR2/TLR6 (Mus musculus) [4]; in experiment [5]) was “inactive” each time. Moreover, the inhibition entry in experiment [6] is “Active”.

Consider `CN(C)CCN(C)CCS(=O)(=O)Nc1ccc(F)cc1`, for which the inhibition result (in experiment [1]; in experiment [2]; on TLR2/TLR6 (Mus musculus) [3]; on TLR2/TLR6 (Mus musculus) [4]; in experiment [5]) was “inactive” throughout. Besides, in experiment [6], the inhibition entry was “Active”.

Regarding `Cc1ccc(CNS(=O)(=O)CCN(C)CCN(C)C)cc1`, the inhibition entry (in experiment [1]; on TLR2/TLR6 (Mus musculus) [3]; in experiment [5]; in experiment [6]) was “Active” throughout. The inhibition result (in experiment [2]; at TLR2/TLR6 (Mus musculus) [4]) was “inactive” throughout.

Take `O=S(=O)(CCN1CCCC1)Cc1cccc(F)c1`: the inhibition entry (in experiment [1]; in experiment [2]; at TLR2/TLR6 (Mus musculus) [3]; in experiment [5]; in experiment [6]) was “inactive” in each case. Also, the inhibition result at TLR2/TLR6 (Mus musculus) [4] is “Active”.

`O=[N+]([O-])c1ccc(CS(=O)(=O)NCCN2CCOCC2)cc1`: the inhibition entry (in experiment [1]; in experiment [2]; at TLR2/TLR6 (Mus musculus) [3]; on TLR2/TLR6 (Mus musculus) [4]; in experiment [5]; in experiment [6]) was “inactive” throughout.

Take `COc1ccc2c(CS(=O)(=O)NCCN3CCOCC3)cc(=O)oc2c1`: the inhibition result (in experiment [1]; in experiment [2]; at TLR2/TLR6 (Mus musculus) [3]; in experiment [5]) was “inactive” throughout. Besides, the inhibition entry (on TLR2/TLR6 (Mus musculus) [4]; in experiment [6]) was “Active” throughout.

Regarding `CN(C)CCNC(=O)Cc1ccccc1`, the inhibition result in experiment [1] and in experiment [6] was “Active” in each case. Also, the inhibition entry (in experiment [2]; on TLR2/TLR6 (Mus musculus) [3]; on TLR2/TLR6 (Mus musculus) [4]; in experiment [5]) was “inactive” throughout.

In the case of `O=C(CCN1CCOCC1)NCc1cccc2cnccc12`, the inhibition entry (in experiment [1]; in experiment [2]; at TLR2/TLR6 (Mus musculus) [3]; in experiment [5]; in experiment [6]) was “inactive” in each case. For the same molecule, the inhibition result at TLR2/TLR6 (Mus musculus) [4] is “Active”.

For the molecule `CC[C@@H](C)NCCS(=O)(=O)Cc1cccc(F)c1`, the inhibition entry in experiment [1], in experiment [2], in experiment [5] and in experiment [6] was “inactive” throughout. The inhibition result at TLR2/TLR6 (Mus musculus) [3] and on TLR2/TLR6 (Mus musculus) [4] was “Active” throughout.

In the case of `Cc1ccc(CS(=O)(=O)CCC[N+]2(C)CCCC2)cc1`, the inhibition entry (in experiment [1]; in experiment [2]; at TLR2/TLR6 (Mus musculus) [3]; on TLR2/TLR6 (Mus musculus) [4]; in experiment [5]; in experiment [6]) was “inactive” each time.

Turning to `CN(C)CCN(C)CCS(=O)(=O)Cc1ccc(F)cc1`, the inhibition result (in experiment [1]; in experiment [2]; on TLR2/TLR6 (Mus musculus) [3]; in experiment [5]; in experiment [6]) was “inactive” throughout. Further, the inhibition entry at TLR2/TLR6 (Mus musculus) [4] is “Active”.

As to `COc1ccc2c(CS(=O)(=O)NCCN(C)C)cc(=O)oc2c1`, the inhibition result (in experiment [1]; in experiment [2]; on TLR2/TLR6 (Mus musculus) [3]; in experiment [5]) was “inactive” each time. The inhibition result (at TLR2/TLR6 (Mus musculus) [4]; in experiment [6]) was “Active” each time.

Consider `CC[C@@H](C)NCCS(=O)(=O)Cc1ccc(Br)cc1`, for which the inhibition result (in experiment [1]; in experiment [2]; at TLR2/TLR6 (Mus musculus) [3]; at TLR2/TLR6 (Mus musculus) [4]; in experiment [5]; in experiment [6]) was “inactive” in each case.

On to `O=[N+]([O-])c1ccc(CS(=O)(=O)NCCN2CCCC2)cc1`, for which the inhibition entry (in experiment [1]; in experiment [2]; at TLR2/TLR6 (Mus musculus) [3]; on TLR2/TLR6 (Mus musculus) [4]; in experiment [5]; in experiment [6]) was “inactive” throughout.

In the case of `Cc1ccc(CS(=O)(=O)CC[N+](C)(C)C)cc1`, the inhibition entry (in experiment [1]; in experiment [2]; at TLR2/TLR6 (Mus musculus) [4]; in experiment [6]) was “Active” in each case. Further, the inhibition entry (on TLR2/TLR6 (Mus musculus) [3]; in experiment [5]) was “inactive” throughout.

Turning to `CN(C)CCS(=O)(=O)Cc1ccc(F)cc1`, the inhibition result in experiment [1], in experiment [2], in experiment [5] and in experiment [6] was “inactive” in each case. Moreover, the inhibition result on TLR2/TLR6 (Mus musculus) [3] and at TLR2/TLR6 (Mus musculus) [4] was “Active” in each case.

As for `CC[C@@H](C)NCCS(=O)(=O)c1ccccc1`, the inhibition entry (in experiment [1]; in experiment [2]; at TLR2/TLR6 (Mus musculus) [3]; at TLR2/TLR6 (Mus musculus) [4]; in experiment [5]; in experiment [6]) was “inactive” each time.

For `O=S(=O)(CCN1CCOCC1)NCc1ccccc1`, the inhibition entry (in experiment [1]; in experiment [2]; on TLR2/TLR6 (Mus musculus) [3]; at TLR2/TLR6 (Mus musculus) [4]; in experiment [5]; in experiment [6]) was “inactive” throughout.
